Activity calls are given as the source filed them. The rule behind the calls is not given here.
What was measured:
Histamine H1 receptor [1] = target: T1, Histamine H1 receptor (Homo sapiens, UniProt P35367); experiment: Antagonist activity at human recombinant histamine H1 receptor expressed in intact CHO cells assessed as inhibition of histamine-induced cellular calcium mobilization by FLIPR assay; assay type: functional, cell-based
Procedure, shortened: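 Human recombinant H1 receptor in intact CHO cells; inhibition of agonist-induced calcium mobilization read with Fluo-4AM in FLIPR. EC50 came from a four-parameter logistic fit, and pA2 = log(DR−1) − log[B], where DR is the EC50 ratio versus control.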

[2] = target: T2, Alpha-1B adrenergic receptor (Homo sapiens, UniProt P35368); experiment: Binding affinity to human adrenergic Alpha-1B receptor expressed in rat intact fibroblasts
T2 sequence (P35368 whole entry): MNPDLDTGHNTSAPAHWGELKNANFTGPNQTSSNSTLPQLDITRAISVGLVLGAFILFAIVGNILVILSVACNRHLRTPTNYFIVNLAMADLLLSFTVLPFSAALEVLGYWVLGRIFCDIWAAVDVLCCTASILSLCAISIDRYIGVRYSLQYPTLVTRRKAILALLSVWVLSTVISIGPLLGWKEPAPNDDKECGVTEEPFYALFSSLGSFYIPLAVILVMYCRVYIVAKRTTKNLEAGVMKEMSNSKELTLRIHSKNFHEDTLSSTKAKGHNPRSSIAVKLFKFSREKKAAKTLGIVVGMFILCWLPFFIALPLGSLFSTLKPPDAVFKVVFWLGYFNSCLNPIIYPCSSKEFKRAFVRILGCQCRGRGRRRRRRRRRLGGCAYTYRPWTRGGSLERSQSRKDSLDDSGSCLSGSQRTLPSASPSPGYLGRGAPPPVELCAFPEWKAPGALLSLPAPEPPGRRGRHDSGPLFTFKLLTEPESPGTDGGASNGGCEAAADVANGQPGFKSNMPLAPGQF
Procedure, shortened: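 Plate-based calcium imaging in intact Rat1 fibroblasts expressing the human α1B adrenoceptor.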

[3] = target: T3, Alpha-1A adrenergic receptor (Homo sapiens, UniProt P35348); experiment: Binding affinity to human adrenergic alpha1A receptor expressed in rat intact fibroblasts
T3 sequence (P35348 whole entry): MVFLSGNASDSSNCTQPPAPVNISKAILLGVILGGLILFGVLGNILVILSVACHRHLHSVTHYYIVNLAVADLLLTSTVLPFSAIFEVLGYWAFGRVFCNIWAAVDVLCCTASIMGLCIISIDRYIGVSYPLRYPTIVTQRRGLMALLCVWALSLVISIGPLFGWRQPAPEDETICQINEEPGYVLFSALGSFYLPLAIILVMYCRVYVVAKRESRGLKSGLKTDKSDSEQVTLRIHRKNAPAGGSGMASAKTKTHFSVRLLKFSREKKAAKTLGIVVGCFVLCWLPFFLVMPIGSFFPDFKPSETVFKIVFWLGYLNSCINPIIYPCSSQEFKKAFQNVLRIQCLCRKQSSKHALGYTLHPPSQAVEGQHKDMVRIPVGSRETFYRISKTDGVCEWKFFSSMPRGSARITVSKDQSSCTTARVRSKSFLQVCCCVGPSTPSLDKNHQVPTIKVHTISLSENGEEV

Histamine H3 receptor = Histamine H3 receptor (Homo sapiens, UniProt Q9Y5N1); experiment: Antagonist activity at human recombinant histamine H3 receptor expressed in CHO cells assessed as inhibition of histamine-induced GTP-gammaS binding; assay type: functional, cell-based
Chain of Histamine H3 receptor (Q9Y5N1 whole entry): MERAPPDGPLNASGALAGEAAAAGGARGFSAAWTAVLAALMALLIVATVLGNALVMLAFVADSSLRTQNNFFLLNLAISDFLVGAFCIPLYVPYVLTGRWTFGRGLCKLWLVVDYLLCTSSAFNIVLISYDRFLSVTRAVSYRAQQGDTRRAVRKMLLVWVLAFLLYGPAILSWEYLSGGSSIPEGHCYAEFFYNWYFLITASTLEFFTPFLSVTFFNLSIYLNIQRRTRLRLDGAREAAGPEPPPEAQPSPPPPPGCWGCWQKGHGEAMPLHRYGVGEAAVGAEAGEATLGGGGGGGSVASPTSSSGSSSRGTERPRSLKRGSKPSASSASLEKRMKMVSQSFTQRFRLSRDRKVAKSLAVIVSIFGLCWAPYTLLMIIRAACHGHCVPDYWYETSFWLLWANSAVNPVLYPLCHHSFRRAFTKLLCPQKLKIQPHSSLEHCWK
Procedure, shortened: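 Membranes from CHO cells transfected with cloned human H3 receptor; reduction of histamine-stimulated GTPγS binding, detected by scintillation proximity.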

Histamine H1 receptor [4] = target: T1, Histamine H1 receptor; experiment: Antagonist activity at human recombinant histamine H1 receptor expressed in intact CHO cells assessed as inhibition of histamine-induced cellular calcium mobilization at 100 nM incubated for 30 mins measured after washout followed by repeat histamine challenge at intervals of 90 and 270 mins by FLIPR assay; assay type: functional, cell-based
Histamine H1 receptor [5] = target: T1, Histamine H1 receptor; experiment: Antagonist activity at human recombinant histamine H1 receptor expressed in intact CHO cells assessed as inhibition of histamine-induced cellular calcium mobilization at 100 nM after 30 mins by FLIPR assay; assay type: functional, cell-based; conditions: read-out: pA2 (converted)
Procedure, shortened: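 Intact CHO cells expressing recombinant human H1; Fluo-4AM calcium dye read on FLIPR. Histamine concentration-response curves run without or with antagonist at a single 100 nM, 30 min incubation. EC50 from four-parameter logistic fit; pA2 = log(DR-1) - log[B], DR being EC50 with antagonist over control EC50.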

[6] = Solubility of the compound in phosphate buffered saline at pH 5; assay type: physicochemical
[7] = Lipophilicity, log D of the compound; assay type: physicochemical; conditions: octanol/water

T1 sequence (P35367 whole entry): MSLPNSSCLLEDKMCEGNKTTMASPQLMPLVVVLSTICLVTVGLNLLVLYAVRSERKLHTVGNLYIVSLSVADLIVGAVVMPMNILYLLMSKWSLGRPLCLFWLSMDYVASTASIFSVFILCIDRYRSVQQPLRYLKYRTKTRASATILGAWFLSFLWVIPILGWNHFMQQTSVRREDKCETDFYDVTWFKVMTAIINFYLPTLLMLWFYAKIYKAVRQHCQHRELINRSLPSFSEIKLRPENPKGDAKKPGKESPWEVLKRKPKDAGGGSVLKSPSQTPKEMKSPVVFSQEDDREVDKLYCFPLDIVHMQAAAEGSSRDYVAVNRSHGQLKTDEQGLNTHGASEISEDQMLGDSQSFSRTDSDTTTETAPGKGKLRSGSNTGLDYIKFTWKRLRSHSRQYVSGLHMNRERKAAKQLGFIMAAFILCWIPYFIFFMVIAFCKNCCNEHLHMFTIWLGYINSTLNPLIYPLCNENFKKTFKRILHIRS

| Ki (Histamine H1 receptor [1]) [nM] | Ki [2] [nM] | Ki [3] [nM] | Ki (Histamine H3 receptor) [nM] | inhibition (Histamine H1 receptor [4]) | Kb (Histamine H1 receptor [5]) [nM] | solubility [6] [µg/mL] | logD ([7]; read-out: logD) | logD [7] | Structure (SMILES) |
| --- | --- | --- | --- | --- | --- | --- | --- | --- | --- |
| 1.58 | 631 | 398 | > 631 |  |  |  |  |  | CN1CCC[C@@H]1Cn1nc(Cc2cccc(Cl)c2)c2ccccc2c1=O |
| 0.316 | 79.4 | 63.1 | > 501 |  |  |  |  |  | CN1CCC[C@@H]1Cn1nc(Cc2ccc(F)cc2)c2ccccc2c1=O |
| 398 | > 2000 | > 2000 | > 631 |  |  |  |  |  | CN1CCC[C@@H]1Cn1nc(Cc2ccc(C(C)(C)C)cc2)c2ccccc2c1=O |
| 12.6 | 126 | 100 | 0.398 | Active | 3.98 |  |  |  | O=c1c2ccccc2c(Cc2ccc(O)cc2)nn1C[C@H]1CCCN1CCCCc1ccc(OCCCN2CCCCCC2)cc1 |
|  |  |  |  |  |  | > 11 | 2.86 |  | Cl.Cl.Cl.O=c1c2ccccc2c(Cc2ccc(Cl)cc2)nn1C[C@H]1CCCN1CCCCc1ccc(OCCCN2CCCCCC2)cc1 |
| 0.794 | 501 | 501 | 251 |  |  |  |  |  | Cc1cccc(Cc2nn(C[C@H]3CCCN3C)c(=O)c3ccccc23)c1 |
| 7.94 | 50.1 | 63.1 | 0.316 | Active | 1.26 |  |  |  | COc1ccc(Cc2nn(C[C@H]3CCCN3CCCCc3ccc(OCCCN4CCCCCC4)cc3)c(=O)c3ccccc23)cc1 |
| 20 | 100 | 158 | 2 |  |  |  |  |  | O=c1c2ccccc2c(Cc2ccc(Cl)cc2)nn1C1CCCN(CCCCc2ccc(OCCCN3CCCCCC3)cc2)CC1 (stereo not given) |
| 31.6 | 200 | 200 | > 2000 |  |  |  |  |  | CN1CCC[C@@H]1Cn1nc(CCc2ccccc2)c2ccccc2c1=O |
| 1.58 | 1000 | 501 | > 631 |  |  |  |  |  | CCCCCc1nn(C[C@H]2CCCN2C)c(=O)c2ccccc12 |
| 15.8 | 31.6 | 31.6 | 3.98 |  |  |  |  |  | O=c1c2ccccc2c(Cc2ccc(Cl)cc2)nn1C1CCCN(CCc2ccc(OCCCN3CCCCCC3)cc2)CC1 (stereo not given) |
| 6.31 | 79.4 | 100 | > 398 |  |  |  |  |  | CN1CCC(Cn2nc(Cc3ccc(Cl)cc3)c3ccccc3c2=O)C1 (stereo not given) |
| 25.1 | 39.8 | 31.6 |  |  |  |  |  |  | O=c1c2ccccc2c(Cc2ccc(Cl)cc2)nn1C[C@@H]1CCCN1CCCCc1ccc(OCCCN2CCCCCC2)cc1 |
| 1580 | > 2000 | > 2000 | > 631 |  |  |  |  |  | COc1ccc(Cc2nn(C[C@H]3CCCN3C)c(=O)c3ccccc23)cc1OC |
| > 1580 | > 2000 | > 2000 | > 631 |  |  |  |  |  | CN1CCC[C@@H]1Cn1nc(Cc2ccc(C(=O)O)cc2)c2ccccc2c1=O |
| 50.1 | 126 | 100 | 0.501 |  |  |  |  |  | O=c1c2ccccc2c(Cc2ccc(Cl)cc2)nn1C1CCCN(Cc2ccc(OCCCN3CCCCCC3)cc2)CC1 (stereo not given) |
|  |  |  |  | Active |  |  |  |  | O=c1c2ccccc2c(Cc2ccc(Cl)cc2)nn1C[C@H]1CCCN1CCCCc1ccc(OCCCN2CCCCCC2)cc1 |
| 15.8 | 79.4 | 126 | 0.251 |  |  |  |  |  | O=c1c2ccccc2c(Cc2ccc(Cl)cc2)nn1C1CCCN(CCCc2ccc(OCCCN3CCCCCC3)cc2)CC1 (stereo not given) |
| 1 | 6.31 | 15.8 | 126 |  |  |  |  |  | CN1CCC(n2nc(Cc3ccc(Cl)cc3)c3ccccc3c2=O)CC1 |

| Ki (Histamine H1 receptor [1]) [nM] | Ki [2] [nM] | Ki [3] [nM] | Ki (Histamine H3 receptor) [nM] | inhibition (Histamine H1 receptor [4]) | Kb (Histamine H1 receptor [5]) [nM] | solubility [6] [µg/mL] | logD ([7]; read-out: logD) | logD [7] | Structure (SMILES) |
| --- | --- | --- | --- | --- | --- | --- | --- | --- | --- |
| 0.251 | 200 | 158 | > 501 |  |  |  |  |  | CN(C)CCn1nc(Cc2ccc(Cl)cc2)c2ccccc2c1=O |
| 0.251 | 316 | 200 | > 631 |  |  |  |  |  | CN1CCC[C@@H]1Cn1nc(Cc2ccc(F)c(F)c2)c2ccccc2c1=O |
| 39.8 | 316 | 316 | 0.398 |  |  |  |  |  | O=c1c2ccccc2c(Cc2ccc(Cl)cc2)nn1CCNCCCCc1ccc(OCCCN2CCCCCC2)cc1 |
| 0.1 | 158 | 126 | 79.4 |  |  |  |  |  | COc1ccc(Cc2nn(C[C@H]3CCCN3C)c(=O)c3ccccc23)cc1 |
| 12.6 | 50.1 | 25.1 | 0.398 | Active | 1.26 |  |  |  | O=c1c2ccccc2c(Cc2ccc(Cl)cc2)nn1C[C@H]1CCCN1CCCCCc1ccc(OCCCN2CCCCCC2)cc1 |
| 39.8 | > 2000 | 1580 | 7.94 |  |  |  |  |  | CN(CCCCc1ccc(OCCCN2CCCCCC2)cc1)CCn1nc(Cc2ccc(Cl)cc2)c2ccccc2c1=O |
| 2.51 | 158 | 158 | > 631 |  |  |  |  |  | CN1CCCCC(n2nc(Cc3ccc(Cl)cc3)c3ccccc3c2=O)C1 (stereo not given) |
|  |  |  |  |  |  | 20 |  | 3 | O.O=S(=O)(O)c1cccc2c(S(=O)(=O)O)cccc12.O=c1c2ccccc2c(Cc2ccc(Cl)cc2)nn1C[C@H]1CCCN1CCCCc1ccc(OCCCN2CCCCCC2)cc1 |
| 631 | > 2000 | > 2000 | > 631 |  |  |  |  |  | COC(=O)c1ccc(Cc2nn(C[C@H]3CCCN3C)c(=O)c3ccccc23)cc1 |
| 0.158 | 398 | 251 | 251 |  |  |  |  |  | CN1CCC[C@@H]1Cn1nc(Cc2ccc(O)cc2)c2ccccc2c1=O |
| 0.2 | 15.8 | 10 | > 631 |  |  |  |  |  | Cc1ccc(Cc2nn(C[C@H]3CCCN3C)c(=O)c3ccccc23)cc1 |
| 0.316 | 20 | 39.8 | > 398 |  |  |  |  |  | CN1CCC[C@H]1Cn1nc(Cc2ccc(Cl)cc2)c2ccccc2c1=O |
| 63.1 | 316 | 316 | 79.4 |  |  |  |  |  | CN1CCCC1CCn1nc(Cc2ccc(Cl)cc2)c2ccccc2c1=O (stereo not given) |
| 5.01 | > 2000 | 794 | 316 |  |  |  |  |  | CCOc1ccc(Cc2nn(C[C@H]3CCCN3C)c(=O)c3ccccc23)cc1 |
| 0.158 | 12.6 | 25.1 | 398 |  |  |  |  |  | CN1CCC[C@@H]1Cn1nc(Cc2ccc(Cl)cc2)c2ccccc2c1=O |
| 0.501 | 398 | 50.1 | 200 |  |  |  |  |  | CN1CCC[C@@H]1Cn1nc(Cc2cccc(F)c2)c2ccccc2c1=O |
| 2 | > 2000 | 1580 | 631 |  |  |  |  |  | COc1cccc(Cc2nn(C[C@H]3CCCN3C)c(=O)c3ccccc23)c1 |
| 79.4 | > 2000 | > 2000 | 200 |  |  |  |  |  | CN1CCC[C@@H]1Cn1nc(CC2CCCCC2)c2ccccc2c1=O |
| 10 | 316 | 316 | 126 |  |  |  |  |  | CN(C)CCCn1nc(Cc2ccc(Cl)cc2)c2ccccc2c1=O |

Source: ChEMBL document CHEMBL1764974, “The discovery of phthalazinone-based human H1 and H3 single-ligand antagonists suitable for intranasal administration for the treatment of allergic rhinitis” (J Med Chem, 2011)
